# Bioassay records from PubChem BioAssay.
# Shown are actives, neighbours in structure and some others; about 3.2% of the full set was active somewhere.
# Pemphigus Ab inh: human desmoglein-3 autoantibody binding inhibition. binding (percent of control), % at 10 µM. DSG3-coupled beads, scFv-anti-DSG3-GFP binding, flow cytometry; stronger effect = lower value. 0.48% of 310,000 active;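 active = binding more than 3 SD below its plate's average and above zero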;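 note: hits lower antibody fragment binding to DSG3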
# MEKK2 mut-MEK5: signal of MEK5 binding to mutant human MEKK2 PB1 domain; bead flow cytometry, Alexa488-MEK5 binding to MEKK2 mutant; percent response, % at 10 µM; 0.35% of 290,000 active; in the data active = percent response above about 24%, passing the limit was not always enough
# Apaf-1 inh: blocks human Apaf-1 apoptosome activity. O14727. reconstituted apoptosome caspase-3 activity, DEVD-Rh110 fluorescence. inhibition, % at 20 µM. 0.71% of 330,000 active. AID 489030; active = inhibition of at least 40% at 20 µM
#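 detection = Rh110 fluorescence intensity | test system = biochemical Apaf-1 apoptosome reconstitution | also added = cytochrome c and DEVD-Rh110 substrate | schedule = 30 min plus 50 min, RT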
# MEKK3 PB1 HTS: raises or lowers MEK5 binding to the human MEKK3 PB1 domain. bead-based flow cytometry, Alexa488-MEK5 binding to MEKK3; actives lie on both sides; 0 = blocked by unlabeled MEK5, 100 = vehicle. 1.4% of 290,000 active. binding response (% of control), % at 10 µM;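 active = binding response more than 3 SD above or below the average of its plate-row segment, actives on both sides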;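 note: Alexa488 bead fluorescence after subtracting the streptavidin-only scavenger bead signal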
# Target sequence (Q99759 whole entry, looked up, the tested form may be a part): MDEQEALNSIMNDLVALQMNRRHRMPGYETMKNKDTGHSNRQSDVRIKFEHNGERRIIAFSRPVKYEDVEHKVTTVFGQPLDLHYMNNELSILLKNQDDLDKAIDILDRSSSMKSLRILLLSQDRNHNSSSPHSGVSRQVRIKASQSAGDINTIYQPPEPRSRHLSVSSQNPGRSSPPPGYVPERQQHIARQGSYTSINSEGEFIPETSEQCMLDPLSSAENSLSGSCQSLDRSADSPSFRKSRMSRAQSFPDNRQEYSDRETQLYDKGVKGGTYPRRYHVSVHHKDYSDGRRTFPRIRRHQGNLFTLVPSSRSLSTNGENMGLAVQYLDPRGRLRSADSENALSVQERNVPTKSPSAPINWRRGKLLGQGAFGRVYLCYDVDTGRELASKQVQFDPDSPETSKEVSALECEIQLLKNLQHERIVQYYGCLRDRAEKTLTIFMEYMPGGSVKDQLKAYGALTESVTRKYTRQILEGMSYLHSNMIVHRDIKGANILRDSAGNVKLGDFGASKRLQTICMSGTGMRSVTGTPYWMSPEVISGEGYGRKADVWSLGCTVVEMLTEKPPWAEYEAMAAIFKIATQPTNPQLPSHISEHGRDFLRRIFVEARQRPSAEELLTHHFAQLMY
# MEKK2wt PB1 HTS: raises or lowers MEK5 binding to wildtype human MEKK2 PB1 domain | binding response (% of control), % at 10 µM | 1.1% of 290,000 active | bead flow cytometry, Alexa488-MEK5 binding to MEKK2 WT; actives lie on both sides | AID 1531; in the data active = binding response below about 67% or above about 130%
# UBC13 inh: inhibitors of human UBC13 polyubiquitin chain formation; P61088; TR-FRET; inhibition, % at 20 µM; 0.47% of 330,000 active; AID 485273; in the data active = inhibition above about 45%, passing the limit was not always enough
# MEKK2wt confirm: raises or lowers MEK5 binding to wildtype human MEKK2, retest. shares compounds with MEKK3 PB1 HTS. AID 1892. bead flow cytometry, Alexa488-MEK5 binding to MEKK2 WT; actives lie on both sides. binding response (% of control), % at 10 µM. 2.4% of 5,900 active; in the data active = binding response below about 16% or above about 210%; inactive = in between
# MEKK2mut-MEK5: signal of MEK5 binding to mutant human MEKK2, retest | shares compounds with MEKK3 PB1 HTS | bead flow cytometry, Alexa488-MEK5 binding to MEKK2 mutant | percent response, % at 10 µM | 2% of 5,900 active; in the data active = percent response mostly above about 71%, no sharp cut-off; inactive = mostly below about 38%;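 note: higher means compound restores mutant binding toward wildtype level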
# MEKK3-MEK5 inh: MEKK3-MEK5 PB1 inhibition, single concentration confirmation; shares compounds with MEKK3 PB1 HTS; binding response (% of control), % at 10 µM; bead flow cytometry, Alexa488-MEK5 binding to MEKK3; stronger effect = lower value; 1.8% of 5,900 active;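 active = binding response below 72% of control, or above a set upper limit, though filed actives all read lower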
# Numbers stand for hits; – = inactive; · = not tested or not shown; [ ] = another dose, or the depositor's remark.
SMILES,Pemphigus Ab inh,MEKK2 mut-MEK5,Apaf-1 inh,MEKK3 PB1 HTS,MEKK2wt PB1 HTS,UBC13 inh,MEKK2wt confirm,MEKK2mut-MEK5,MEKK3-MEK5 inh
CC(=O)c1ccc(S(=O)(=O)Nc2cccc(-c3ccc(N4CCOCC4)nn3)c2)cc1,–,·,–,·,·,–,·,·,·
COc1ccc(/C=C2\Sc3ccc(C(=O)NC4CC4)cc3N(C)C2=O)cc1OC,–,–,–,–,–,–,·,·,·
O=C(O)C1Cc2[nH]cnc2C(c2cccc([N+](=O)[O-])c2)N1 (stereo unspecified),–,–,–,–,–,–,·,·,·
Nc1ccc(Sc2nnnn2-c2ccccc2)c(Cl)c1,–,–,–,1.0[inhibitor],-3.0[inhibitor],–,–,–,–
O=C(CN1C(=O)NC2NC(=O)NC21)NN=C1CCCC1 (stereo unspecified),–,–,–,150,–,–,–,–,–
COc1cc(O)c2c(c1)OC(C)(C)CC2=O,–,–,–,122.0,–,–,–,–,–
O=C(NCc1csc2ccccc12)Nc1cc(Cl)cc(Cl)c1,·,–,–,–,138,–,–,–,–
O=C(NNc1cc(Cl)ccc1Cl)c1cccs1,–,–,–,130,–,–,–,–,–
O=C(O)C1Cc2c([nH]c3ccccc23)C(c2ccc3c(c2)OCO3)N1 (stereo unspecified),–,–,–,–,6.0[inhibitor],–,–,–,–
O=C(O)c1nccnc1C(=O)Nc1ccccc1-c1ccccc1,–,–,–,–,–,–,·,·,·
CCN(c1ccc(OC)cc1)S(=O)(=O)c1ccc(-c2ccc(=O)[nH]n2)o1,–,–,–,–,–,–,·,·,·
Cc1ccc(N)c2c1OCCC2=O,–,–,–,–,–,–,·,·,·
COc1ccccc1C1CCCN1Cc1nc(-c2cc3c(cc2Cl)OCO3)oc1C (stereo unspecified),–,–,–,–,–,–,·,·,·
CCOC(=O)C(C)Sc1nc(=O)n2cc(C)ccc2n1 (stereo unspecified),–,–,–,45[inhibitor],–,–,–,–,–
COc1ccccc1N(C)S(=O)(=O)c1ccc(C(=O)Nc2ccc(C)cc2C)cc1,–,·,–,·,·,–,·,·,·
O=c1c(N2CCOCC2)coc2ccccc12,–,–,–,–,–,–,·,·,·
O=C(O)CCCC(=O)N1N=C(c2ccccc2)CC1c1ccc2nccnc2c1 (stereo unspecified),–,–,–,136.0,–,–,–,–,–
CCOc1cc(S(=O)(=O)n2cnc(C)c2)ccc1Cl,–,–,–,148.0,–,–,–,–,–
CCCC(C(=O)NC1CCCC1)N(C(=O)Cn1nnc(-c2ccc(C)o2)n1)c1ccccc1F (stereo unspecified),·,–,–,–,–,–,·,·,·
CC1CCCN(S(=O)(=O)c2ccc3oc(=O)ccc3c2)C1 (stereo unspecified),–,–,–,–,–,–,·,·,·
COc1ccc(S(=O)(=O)N2CCN(CC(=O)NCCc3cccs3)CC2)cc1,–,·,–,·,·,–,·,·,·
CCOC(=O)Cn1ncc2c3ccccc3n(CC(=O)OCC)c2c1=O,–,–,–,–,–,–,·,·,·
Cc1c(Cl)cccc1NC(=O)CC1Oc2ccccc2NC1=O (stereo unspecified),–,–,–,–,–,–,·,·,·
